# Experimental data reported in ChEMBL document CHEMBL4513216, “Probing the Open Global Health Chemical Diversity Library for Multistage-Active Starting Points for Next-Generation Antimalarials” (ACS Infect Dis, 2020).
# Experiment: Toxicity liver stage against HepG2, at 10uM
# Type: cell-based
# Design: test concentration 10 uM, cell line HepG2-A16-CD81EGFP
# Settings: human, HepG2-A16-CD81EGFP cells; read-out: INHIBITION
# In short: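 Uninfected HepG2-A16-CD81EGFP cells, 3 × 10^3 per well, 1536-well, plated on prespotted compound at 10 μM final, parasite-free screening media added to match infected plates; puromycin 10 μM positive, DMSO 0.5% negative; run in parallel with 48 h PbLuc assay at 37 °C, 5% CO2; viability by CellTiter-Glo luminescence, normalized to controls.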
row,SMILES,cytotoxicity at 10 µM
1,CC1=Nc2c(c(=O)[nH]n2C2CCCC2)C(c2ccc(C(=O)O)cc2)S1 (centres undefined),-10.4%
2,CN(C)S(=O)(=O)N1CCC(Cn2cccn2)CC1,-10.9%
3,CC(C)n1cnc(C2CN(C)c3ccc(C(=O)NCC4CC4)cc32)n1 (centres undefined),-2.19%
4,CCS(=O)(=O)N1CCc2ccc(=O)n(CC3CC3)c2CC1,7.95%
5,CN(Cc1ccccc1)CC1CC2(CO1)CN(Cc1nccs1)C2 (centres undefined),8.88%
6,Cc1noc(C[C@@H]2COC[C@H]3CN(S(C)(=O)=O)C[C@@H]23)n1,12.2%
7,Cc1cnc(N2CCOC3(CCCN(C(=O)C(C)C)C3)C2)nc1 (centres undefined),10.9%
8,COCC1CC2(CCN(C(=O)C3CCSCC3)CC2)CO1 (centres undefined),-8.93%
9,CN(C)Cc1cc(=O)n2c(n1)CN(Cc1ccco1)CCC2,7.07%
10,O=C1COC2(CCN(c3ncccn3)CC2)CN1c1ccsc1,-0.31%
11,COc1cc(N2CCc3ncnc(-c4cnn(C)c4)c3CC2)ncn1,8.46%
12,CC(C)C(=O)N1CCN(S(=O)(=O)C2CC2)CC2(CC(=O)N(C)C2)C1 (centres undefined),8.4%
13,Cc1ccc(N2CCC3(CCN(Cc4nccs4)CC3)CC2)nn1,10.6%
14,O=C(c1c2c(NCC3CC3)ncnc2n2ccccc12)N1CCCC1,9.31%
15,Fc1cccnc1N1CCOCC2(CCCNC2)C1 (centres undefined),3.44%
16,Cn1cc(CN2CCc3ncn(C)c3C2COCc2cccnc2)cn1 (centres undefined),6.86%
17,CCNC(=O)c1sccc1N(C)S(=O)(=O)c1ccc(Cl)cc1,10.8%
18,Cc1cc(NC(=O)c2nn(C3CCS(=O)(=O)C3)c3c2CCCC3)no1 (centres undefined),3.85%
19,Cc1c(Cl)cccc1NCc1nc2n(n1)CCCCC2,10.6%
20,CSc1nc2ccsc2c(=O)n1CC(=O)NC1CCCCC1,4.45%
21,Cc1nc(C)n(CCC(=O)NCC2CCCOC2)n1 (centres undefined),4.3%
22,Cc1nc(NC2CCCC2)cc(C2CCN2c2ncccn2)n1 (centres undefined),-0.943%

row,SMILES,cytotoxicity at 10 µM
1,Cc1c[nH]c(C2CN(Cc3ccccc3C(=O)O)CCO2)n1 (centres undefined),-0.822%
2,CN1CCN(C(=O)CCCc2ccccc2)CC(O)(Cn2cccn2)C1 (centres undefined),-1.93%
3,COc1ccc2c(c1)C(=O)NC1(CC2)CCN(Cc2ccncc2)C1 (centres undefined),3.44%
4,CC(C)n1nnc(CC(=O)NCC2(c3cccc(F)c3)CCCC2)n1,4.5%
5,CC1CCc2nn(CCNC(=O)Cc3ccc(F)cc3)c(=O)cc2C1 (centres undefined),7.61%
6,CN(C)c1cccc(C2CCN(C3COCC3O)CC2)n1 (centres undefined),-13.9%
7,CNc1nccnc1C1CN(Cc2ccc(OCC(=O)O)cc2)CCO1 (centres undefined),-5.73%
8,Cn1cc(CN2CCc3c(nc(-c4ccccn4)[nH]c3=O)C2)cn1,-5.05%
9,Cc1ccc(CC(=O)N(C)CC2(O)CCN(c3ccccn3)C2)s1 (centres undefined),-10.4%
10,CN(c1cccnc1N1CCCC1)S(=O)(=O)c1cnn(C)c1,-4.28%
11,CC(C)Cc1cc(C(=O)N2CCC(Cc3cnn(C)c3)C2)cc(O)n1 (centres undefined),-2.1%
12,CN(Cc1cc(F)cc2cccnc12)CC1CCN(CCO)CC1,1.9%
13,Cc1noc(C(C)C)c1C(=O)N1CCC(n2cccn2)CC1,-4.32%
14,CC(C)c1ocnc1C(=O)Nc1cccc(Cn2ccccc2=O)c1,8.15%
15,CCCOCCOC(=O)c1ccc2c(c1)[nH]c(=O)n2C,-16.4%
16,CCCc1noc(CN2CCN(CCC(C)C)CC2)n1,-1.48%
17,CCNS(=O)(=O)c1ccc(C)c(C(=O)N(CCC#N)Cc2ccco2)c1,5.44%
18,Cc1nc(CNC2CCCN(c3cccnn3)C2)no1 (centres undefined),-5.55%
19,COCCOCCNC(=O)c1cccc(Cn2nc(C)cc2C)c1,17.6%
20,CCC(NC(=O)Nc1ccc(OC)c(C)c1)c1ccncc1 (centres undefined),-2.07%
21,Cc1cc(C(=O)Nc2ccc(OC3CCOCC3)c(C)c2)[nH]n1,-8.03%
22,Cc1n[nH]c(C)c1C1CCCN1C(=O)c1cc(Br)c[nH]1 (centres undefined),-4.08%

row,SMILES,cytotoxicity at 10 µM
1,NC(=O)c1cccc(CCNC(=O)N2Cc3ccccc3C2)c1,-9.86%
2,Cc1ncc2c(n1)CN(CCOCC(F)(F)F)CC2,-0.598%
3,CN(C)S(=O)(=O)CCCOc1cccc(-n2ccnc2)c1,14%
4,Fc1ccc(-c2nnc(CNC3CCc4ncnn4C3)o2)cc1 (centres undefined),-3.67%
5,COC(=O)N1CCCC(C(=O)N(C)C)C1 (centres undefined),-5.87%
6,O=C1NCC(C(=O)Nc2ccc(=O)n(Cc3ccccc3Cl)c2)N1 (centres undefined),-1.73%
7,CC(NCc1cnc(N2CCN(C)CC2)nc1)c1ccc(F)cc1 (centres undefined),-5.26%
8,Cc1noc(C)c1CN(C)C(=O)Cn1c(=O)n(C)c2ccccc21,-4.32%
9,N#Cc1cn(CC(=O)NC2CC2)c2ccc(Br)cc2c1=O,27.4%
10,COc1ccc(CNC(=O)CNc2cc3c(cc2Cl)OCCCO3)cc1,3.25%
11,N#Cc1cccc(SCCS(N)(=O)=O)c1,-2.53%
12,O=C(NC1(c2cccc(F)c2)CCOCC1)c1ccccn1,-12.3%
13,COCCN(C)Cc1ccc(OC)c(OC(F)F)c1,-5.5%
14,CC(C)N(C)[C@@H]1CCN(S(C)(=O)=O)[C@H]1Cc1ccccc1,5.7%
15,O=C(O)c1c(-c2ccncc2)ncc2c1CCN(Cc1ccco1)C2,-3.6%
16,COCC1CN(C(=O)CC2=CCCCC2)Cc2nnn(CC3CC3)c21 (centres undefined),-116%
17,O=C(c1cccs1)N1CC[C@H]2C[C@@H](c3nnc(C4CC4)o3)O[C@@H]2C1,-109%
18,O=C([C@H]1CN(Cc2nccs2)C[C@H]2OCC[C@@H]12)N1CCCC1,-94.1%
19,Cc1nnn2c1COCC(CNC(=O)c1ccc[nH]1)C2 (centres undefined),2.7%
20,COCCO[C@H]1CCN(C(=O)C2CCOCC2)[C@H]1Cc1ccncc1,4.32%
21,O=C(CC1CC1)N(Cc1cccnc1)CC1CCN(C2CCCC2)CC1,5.95%
22,CNc1nc(C(=O)N2CCCn3nc(C(=O)N4CCCC4)cc3C2)cs1,4.57%

row,SMILES,cytotoxicity at 10 µM
1,COc1cc2c(cc1CNC(=O)C(C)n1ccnc1C(C)C)CCC2 (centres undefined),0.719%
2,CCOCCC(=O)N1Cc2cnc(-c3ccccc3)nc2C1,-6.88%
3,CCN(CC)Cc1nc(Cc2cccc(C(F)(F)F)c2)no1,9.76%
4,Cc1nc(N2C[C@@H](CN3CCCN(C)CC3)[C@@H](CO)C2)c2sccc2n1,-8.64%
5,CSc1ccccc1C(=O)C1CCCN(Cc2cc(C(C)C)[nH]n2)C1 (centres undefined),-4.01%
6,CC(C)c1cc(C2CCCN2C(=O)c2cn3ccsc3n2)no1 (centres undefined),-2.33%
7,CCOCCc1nc(CCc2ccccc2)n[nH]1,10.3%
8,CCC(=O)N1CCN(C(=O)c2ccc(COC)o2)[C@H]2CS(=O)(=O)C[C@H]21,-10.9%
9,Cc1cnc(-c2cccc(-c3ccn(CCCO)n3)c2)nc1N(C)C,-7.6%
10,CC(=O)c1ccc(NC(=O)N(CCN(C)C)Cc2ccc(C)s2)cc1,-16.5%
11,CC(Cc1ccccn1)N(C)Cc1ccc2c(c1)CCO2 (centres undefined),-0.0105%
12,CCc1cc(NCc2cc(CC(C)C)on2)n2nccc2n1,3.59%
13,O=C1CCC2(CCCO2)CCN1Cc1noc(C2CCCC2)n1 (centres undefined),4.24%
14,COc1ccc(C)cc1C(C(=O)O)N1CCN(Cc2ccccn2)CC1 (centres undefined),4.4%
15,Cc1ccc(-c2nc(CNC(C)CCO)[nH]c2-c2ccccn2)cc1 (centres undefined),-6.78%
16,O=C(CC[C@@H]1CCCN2CCCC[C@H]12)NCCc1cc(O)ncn1,-1.91%
17,Cc1nn(C)c(Oc2ccc(Cl)cc2)c1CN1CCOC(CN)C1 (centres undefined),8.85%
18,Cc1ccc(-c2noc(CC[C@@H]3CCCN4CCCC[C@H]34)n2)nn1,-4.56%
19,CCn1c(C)nnc1SCCNc1nc(C)nc2c1cnn2C,7.9%
20,CSCCc1c(-c2ccccc2)ncn1CC(C)(C)N1CCCC1,-47.8%
21,CCC[C@H]1CN(CCS(C)(=O)=O)C[C@@H]1NC(=O)c1ccccn1,1.13%
22,COCc1cc(NCCc2ccc(S(N)(=O)=O)cc2)n2nccc2n1,6.45%

row,SMILES,cytotoxicity at 10 µM
1,Cn1ccnc1CN1C[C@@H](CN2CCC(CO)CC2)[C@@H](CO)C1,-15.5%
2,CC(C)NC(=O)[C@@H]1C[C@H](N)CN1C(=O)c1cc2ccccc2[nH]c1=O,10.3%
3,O[C@H]1[C@H](n2cc(-c3ccccc3)nn2)c2ccccc2C12CCNCC2,7.62%
4,Cc1noc(Cl)c1CCC(=O)N1CCN(c2ccccc2)CC1,-1.37%
5,CNc1nc(CNC(=O)Nc2cccc(CSC)c2)cs1,-3.01%
6,CC1CN(CC(=O)Nc2nccs2)CCN1Cc1nccn1C (centres undefined),-15.4%
7,c1ccc(Cc2noc(CN3CCCCC3Cn3cncn3)n2)cc1 (centres undefined),-13.2%
8,Cc1nc2ccccc2nc1CN1CCOC(Cn2cccn2)C1 (centres undefined),1.1%
9,CS(=O)(=O)N1CCCN(C(=O)c2ccc(Cn3ccccc3=O)o2)CC1,-3.41%
10,Cc1nc2cc(C(=O)N3CCCC(n4cncn4)C3)ccc2n1C (centres undefined),-8.26%
11,CCC1CN(CCC(=O)N(C)C)CCN1CCOC (centres undefined),-6.34%
12,CCc1ccc(C(=O)O)cc1S(=O)(=O)Nc1ccc(F)c(C#N)c1,-10.9%
13,Cc1cc(-c2nccs2)nc(C2CCN(Cc3ccncc3)CC2)n1,8.6%
14,c1ccc(NCc2cn3c(n2)CN(Cc2cccs2)CC3)nc1,5.22%
15,CC(C)NC(=O)[C@@H]1CN(Cc2ccc3c(c2)OCO3)C[C@H]2OCC[C@H]21,3.65%
16,O=C(NC1CCCC1)C1(Cc2cc(C3CCOC3)no2)CCNCC1 (centres undefined),-1.57%
17,CCCN1CCC2(CC1)CN(C(=O)c1cccnc1)c1ccc(F)cc12,-104%
18,c1cnc(N2CCOCC3(CN(Cc4cc[nH]n4)CCO3)C2)nc1 (centres undefined),10%
19,CCS(=O)(=O)N1CCC2(CCN(Cc3nccs3)CC2)CC1,7.13%
20,O=C(N1CCCC1)N1C[C@@H]2CC[C@H]1CN(Cc1ccncc1)C2,4.63%
21,O=c1[nH][nH]c2cn(-c3ccc(F)cc3)c(=O)n12,-1.45%
